Results: ChEMBL document CHEMBL1151729 (J Med Chem, 2008)
The source made the active and inactive calls. The rule behind the calls is not given here.

Columns and labels:
Galectin-1 [1] = target: T1, Galectin-1 (Homo sapiens, UniProt P09382); assay: Binding affinity to galectin 1 at 20 degC by fluorescence polarization assay
Galectin-3 = Galectin-3 (Homo sapiens, UniProt P17931); assay: Binding affinity to galectin 3 at 20 degC by fluorescence polarization assay
Galectin-8 = target: T2, Galectin-8 (Homo sapiens, UniProt O00214); assay: (§1) Binding affinity to galectin 8N terminal domain at 20 degC by fluorescence polarization assay
T2 sequence (O00214 whole entry): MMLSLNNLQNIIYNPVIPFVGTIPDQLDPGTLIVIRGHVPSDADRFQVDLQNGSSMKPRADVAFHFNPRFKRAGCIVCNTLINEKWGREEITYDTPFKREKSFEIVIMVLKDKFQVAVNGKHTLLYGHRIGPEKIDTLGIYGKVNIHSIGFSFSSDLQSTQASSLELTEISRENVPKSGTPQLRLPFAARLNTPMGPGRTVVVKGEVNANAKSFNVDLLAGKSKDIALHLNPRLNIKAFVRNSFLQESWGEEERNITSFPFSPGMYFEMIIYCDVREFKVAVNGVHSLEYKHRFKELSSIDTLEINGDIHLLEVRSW

Galectin-9 = Galectin-9 (Homo sapiens, UniProt O00182); assay: Binding affinity to galectin 9N terminal domain at 0 degC by fluorescence polarization assay
Chain of Galectin-9 (O00182 whole entry, the tested form may be a part): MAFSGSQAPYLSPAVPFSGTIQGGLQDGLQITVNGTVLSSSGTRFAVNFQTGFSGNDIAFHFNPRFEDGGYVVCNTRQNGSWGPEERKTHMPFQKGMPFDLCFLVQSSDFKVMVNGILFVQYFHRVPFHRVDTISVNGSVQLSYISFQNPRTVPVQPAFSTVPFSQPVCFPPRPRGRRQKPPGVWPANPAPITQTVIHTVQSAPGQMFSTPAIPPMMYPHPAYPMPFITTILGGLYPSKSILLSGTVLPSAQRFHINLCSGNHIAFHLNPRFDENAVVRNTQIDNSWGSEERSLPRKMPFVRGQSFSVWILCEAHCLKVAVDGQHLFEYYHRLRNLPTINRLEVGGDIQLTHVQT

Galectin-7 = Galectin-7 (Homo sapiens, UniProt P47929); assay: Binding affinity to galectin 7 at 0 degC by fluorescence polarization assay
Chain of Galectin-7 (P47929 whole entry): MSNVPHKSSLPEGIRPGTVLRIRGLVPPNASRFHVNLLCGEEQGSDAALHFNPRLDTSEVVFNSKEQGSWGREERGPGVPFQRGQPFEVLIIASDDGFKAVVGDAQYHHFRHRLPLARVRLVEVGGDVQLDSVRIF

Galectin-1 [2] = target: T1, Galectin-1; assay: Binding affinity to galectin 1 at 0 degC by fluorescence polarization assay
A549 [3] = assay: Antimigratory effect in human A549 cells assessed as cell motility at 100 nM after 24 hrs relative to control; format: functional, cell-based
Outline: (§2)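 Cell motility of human A549 non-small-cell lung and PC-3 hormone-refractory prostate cancer cells measured by computer-assisted phase-contrast quantitative videomicroscopy over 12 h and 24 h with inhibitor at 1, 10 or 100 nM. Motility calculated in µm per hour and expressed as % of untreated control (100%). Triplicate experiments, mean ± SEM, Mann-Whitney test versus control.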

PC-3 [4] = assay: Antimigratory effect in human PC-3 cells assessed as cell motility at 1 nM after 24 hrs relative to control; format: functional, cell-based; outline: as §2
[5] = target: T3, Galectin-8 (Homo sapiens) (UniProt O00214); assay: as §1
T3 sequence (whole entry): T2 sequence (O00214 whole entry)

A549 [6] = assay: Antimigratory effect in human A549 cells assessed as cell motility at 10 nM after 24 hrs relative to control; format: functional, cell-based; outline: as §2
PC-3 [7] = assay: Antimigratory effect in human PC-3 cells assessed as cell motility at 100 nM after 24 hrs relative to control; format: functional, cell-based; outline: as §2

T1 sequence (P09382 whole entry): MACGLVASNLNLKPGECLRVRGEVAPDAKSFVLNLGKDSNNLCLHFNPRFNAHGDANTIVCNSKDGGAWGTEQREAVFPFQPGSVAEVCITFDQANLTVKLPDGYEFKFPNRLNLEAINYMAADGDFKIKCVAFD
Chain of Galectin-3 (P17931 whole entry, the tested form may be a part): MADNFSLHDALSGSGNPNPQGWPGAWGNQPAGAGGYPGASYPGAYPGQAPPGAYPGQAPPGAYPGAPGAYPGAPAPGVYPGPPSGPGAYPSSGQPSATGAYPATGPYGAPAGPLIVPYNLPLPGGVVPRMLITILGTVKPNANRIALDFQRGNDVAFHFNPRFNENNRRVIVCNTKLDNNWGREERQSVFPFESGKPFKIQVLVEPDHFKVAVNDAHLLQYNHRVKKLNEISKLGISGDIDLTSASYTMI

Work on `Cc1ccc(C(=O)O[C@H]2[C@@H](O)[C@@H](CO)O[C@@H](S[C@@H]3O[C@H](CO)[C@H](O)[C@H](OC(=O)c4ccc(C)cc4)[C@H]3O)[C@@H]2O)cc1` yielded a Kd (Galectin-1 [1]) of 10.3 µM, a Kd (Galectin-3) of 3.6 µM and a Kd (Galectin-8) of 135 µM. It also gave a Kd (Galectin-9) of 15 µM and a Kd (Galectin-7) of 190 µM.

`O=C(O[C@H]1[C@@H](O)[C@@H](CO)O[C@@H](S[C@@H]2O[C@H](CO)[C@H](O)[C@H](OC(=O)c3ccc4ccccc4c3)[C@H]2O)[C@@H]1O)c1ccc2ccccc2c1` showed a Kd (Galectin-1 [1]) of 14.7 µM, a Kd (Galectin-3) of 10.7 µM and a Kd (Galectin-8) of 100 µM. For the same compound, the Kd (Galectin-9) was 2.8 µM and the Kd (Galectin-7) was 48 µM.

With `CC(=O)N[C@@H]1[C@@H](O)[C@H](O[C@@H]2O[C@H](CO)[C@H](O)[C@H](O)[C@H]2O)[C@@H](CO)O[C@H]1O` the Kd (Galectin-3) was 59 µM, the Kd (Galectin-8) was 1000 µM and the Kd (Galectin-9) was 490 µM. It also gave a Kd (Galectin-7) of 550 µM.

In the case of `COc1cccc(C(=O)N[C@H]2[C@@H](O)[C@@H](CO)O[C@@H](S[C@@H]3O[C@H](CO)[C@H](O)[C@H](NC(=O)c4cccc(OC)c4)[C@H]3O)[C@@H]2O)c1`, the Kd (Galectin-1 [2]) is reported as 2 µM, the Kd (Galectin-8) is reported as 100 µM and the Kd (Galectin-9) is reported as 1.8 µM. The Kd (Galectin-7) was 2.1 µM.

`O=C(O[C@H]1[C@@H](O)[C@@H](CO)O[C@@H](S[C@@H]2O[C@H](CO)[C@H](O)[C@H](OC(=O)c3cccc4ccccc34)[C@H]2O)[C@@H]1O)c1cccc2ccccc12` showed a Kd (Galectin-1 [1]) of 16.8 µM, a Kd (Galectin-3) of 3.8 µM and a Kd (Galectin-8) of 24 µM. The Kd (Galectin-9) was 8.3 µM, the Activity (A549 [3]) was “Active” and the Activity (PC-3 [4]) was “Active”. For the same compound, the Kd (Galectin-7) was 24 µM.

`CO[C@@H]1O[C@H](CO)[C@@H](O[C@@H]2O[C@H](CO)[C@H](O)[C@H](NC(=O)c3cccc4ccccc34)[C@H]2O)[C@H](O)[C@H]1NC(C)=O` was tested, and the Kd (Galectin-3) was 4.4 µM, the Kd (Galectin-1 [2]) was 25 µM and the Activity [5] was “Active”. The Kd (Galectin-9) was over 100 µM and the Kd (Galectin-7) was 7.6 µM.

`O=C(O[C@H]1[C@@H](O)[C@@H](CO)O[C@@H](S[C@@H]2O[C@H](CO)[C@H](O)[C@H](OC(=O)c3ccccc3)[C@H]2O)[C@@H]1O)c1ccccc1` was tested, and the Kd (Galectin-1 [1]) was 6.4 µM, the Kd (Galectin-3) was 1.6 µM and the Kd (Galectin-8) was 104 µM. It also gave a Kd (Galectin-9) of 2.2 µM and a Kd (Galectin-7) of 22 µM.

With `CO[C@@H]1O[C@H](CO)[C@@H](O[C@@H]2O[C@H](CO)[C@H](O)[C@H](O)[C@H]2O)[C@H](O)[C@H]1OC(=O)c1cccc2ccccc12` the Kd (Galectin-3) was 2.5 µM, the Kd (Galectin-1 [2]) was 14 µM and the Kd (Galectin-8) was 530 µM. The Kd (Galectin-9) was 1.6 µM and the Kd (Galectin-7) was 54 µM.

`O=C(N[C@H]1[C@@H](O)[C@@H](CO)O[C@@H](S[C@@H]2O[C@H](CO)[C@H](O)[C@H](NC(=O)c3ccccc3)[C@H]2O)[C@@H]1O)c1ccccc1` was tested, and the Kd (Galectin-1 [2]) was 35 µM, the Activity [5] was “Active” and the Kd (Galectin-9) was 7 µM. For the same compound, the Kd (Galectin-7) was 4.3 µM.

`COc1cccc(C(=O)O[C@H]2[C@@H](O)[C@@H](CO)O[C@@H](S[C@@H]3O[C@H](CO)[C@H](O)[C@H](OC(=O)c4cccc(OC)c4)[C@H]3O)[C@@H]2O)c1` gave a Kd (Galectin-1 [1]) of 4.4 µM, a Kd (Galectin-3) of 0.69 µM and a Kd (Galectin-8) of 42 µM. The Kd (Galectin-9) was 1.4 µM, the Activity (A549 [6]) was “Active” and the Activity (PC-3 [7]) was “Active”. It also gave a Kd (Galectin-7) of 22 µM.

Compound `O=C(N[C@H]1[C@@H](O)[C@@H](CO)O[C@@H](S[C@@H]2O[C@H](CO)[C@H](O)[C@H](NC(=O)c3ccc4ccccc4c3)[C@H]2O)[C@@H]1O)c1ccc2ccccc2c1` has a Kd (Galectin-3) of 0.16 µM, a Kd (Galectin-1 [2]) of 9.6 µM and a Kd (Galectin-8) of over 100 µM. It also gave a Kd (Galectin-9) of 0.73 µM and a Kd (Galectin-7) of 1.7 µM.
